In ChEMBL document CHEMBL1122925 (J Med Chem, 1985):
Where “and” joins values, the source holds several entries; their conditions need not be identical. Equal entries are not always repeated.

Columns and labels:
Vero [1] = assay: The concentration required to inhibit the growth of viral plaques by 50% of control in plaque reduction assay; type: functional, cell-based; conditions: Chlorocebus sabaeus
Method in brief: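 HSV-1 plaque-reduction assay, H29 strain for most values and Mac strain for some. IC50 is the concentration that inhibits viral plaque growth by 50% relative to controls.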

[2] = system: Thymidine kinase (Human herpesvirus 1); assay: Ability (300 uM) to compete with 150 uM of [14C]ACV for binding sites on viral enzyme, Mac strain (HSV-1 TK); conditions: Human alphaherpesvirus 1
[3] = system: Thymidine kinase (Human herpesvirus 1); assay: Relative substrate velocity was evaluated against Mac strain by using HSV-1 TK assay; conditions: Human alphaherpesvirus 1
[4] = system: Thymidine kinase (Human herpesvirus 1); assay: Ability (300 uM) to compete with 150 uM of [14C]ACV for binding sites on H29 strain viral enzyme (HSV-1 TK); conditions: Human alphaherpesvirus 1
Vero [5] = assay: Zone of inhibition of plaque formation in vero cells inoculated with HSV-1 virus along with disks containing 50 ug of compound; 11-50 mm zone of inhibition; type: functional, Chlorocebus sabaeus
Method in brief: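 HSV-1 plaque-inhibition test in Vero cells, H29 strain for most values and Mac strain for some. Disks carry 50 μg of test compound. The read-out is the diameter of the zone without plaque formation, and a zone of 11–50 mm is scored (+).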

[6] = system: Thymidine kinase (Human herpesvirus 1); assay: Relative substrate velocity was evaluated against H29 strain by using HSV-1 TK assay; conditions: Human alphaherpesvirus 1
[7] = system: Thymidine kinase (Human herpesvirus 1); assay: Ability (300 uM) to compete with 150 uM of [14C]ACV for binding sites on viral enzyme (HSV-1 TK); conditions: Human alphaherpesvirus 1
[8] = system: Thymidine kinase (Human herpesvirus 1); assay: Relative substrate velocity was evaluated by using HSV-1 TK assay; conditions: Human alphaherpesvirus 1
[9] = biological target: T1, Thymidine kinase (Human alphaherpesvirus 1) (UniProt Q9QNF7); assay: Relative substrate velocity was evaluated by using HSV-1 TK assay
T1 sequence (whole entry): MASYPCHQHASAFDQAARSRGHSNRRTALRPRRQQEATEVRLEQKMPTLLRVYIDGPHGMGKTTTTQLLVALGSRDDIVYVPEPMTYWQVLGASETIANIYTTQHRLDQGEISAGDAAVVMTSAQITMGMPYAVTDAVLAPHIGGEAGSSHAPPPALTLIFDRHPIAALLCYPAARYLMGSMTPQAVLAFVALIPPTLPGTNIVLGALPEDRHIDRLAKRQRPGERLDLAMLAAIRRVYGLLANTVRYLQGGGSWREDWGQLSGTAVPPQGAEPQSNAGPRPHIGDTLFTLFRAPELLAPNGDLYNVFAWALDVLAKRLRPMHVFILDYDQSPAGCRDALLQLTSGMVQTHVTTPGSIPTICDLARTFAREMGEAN

Row | SMILES | IC50 (Vero [1]) | inhibition [2] | inhibition [7] | further results
1 | Nc1nc(O)c2nnn(COCCO)c2n1 | 129 µM | 23% |  | Relative substrate velocity [3]: 5% and 9%; inhibition [4]: 27%; Zone of inhibition (Vero [5]): 11; Relative substrate velocity [6]: 9%
2 | Nc1nc2c(cnn2COCCO)c(=O)[nH]1 |  |  | 0% | 
3 | Nc1nc2c(ncn2COCCO)c(=O)[nH]1 [ACYCLOVIR] | 0.1 µM |  |  | 
4 | Nc1nc(=O)ccn1COCCO |  | 7% | 0% | Relative substrate velocity [8]: < 3%
5 | NC(=O)c1ncn(COCCO)n1 | > 200 µM |  | 0% | 
6 | NC(=O)c1ncn(COCCO)c1N |  |  | 1% | 
7 | Nc1nc(O)c2ccn(COCCO)c2n1 |  | 6% |  | Relative substrate velocity [8]: 3%
8 | Nc1nc(O)c2cc3ncn(COCCO)c3cc2n1 |  |  | 24% | Relative substrate velocity [9]: < 3%
